Here are results for 4 compounds from article PMC3943421 (Biochemistry, 2012).

Read-outs that look alike come from different tables or passages of the source. Square brackets hold non-standard residues; d marks the D form. Peptide text beside a SMILES is read from it. pY = N[C@@H](Cc1ccc(OP(=O)(O)O)cc1)C(=O)O

For assay [1], the target named is FPRck-inhibited thrombin (anion-binding exosite II) (Homo sapiens, UniProt P00734). The assay can be described thus: Surface plasmon resonance. Conditions: SPR; for measurable binding to thrombin (in words): HBS-EP+, 25°C (Figure 3). The procedure, abridged:
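Biotinylated peptides captured on streptavidin chips at 150 RU after three 60 s 1 M NaCl/50 mM NaOH conditioning pulses, with blank reference cells. HBS-EP+ (10 mM HEPES pH 7.4, 150 mM NaCl, 0.05% P20, 3 mM EDTA), 25°C. Serial thrombin injections for 20 s at 50 μl/min, 30 s dissociation, no regeneration. Buffer-only and reference signals subtracted. Equilibrium 1:1 Langmuir Kd from three replicates with fresh dilutions.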

In assay [2] the target is wild-type γ′ peptide (fibrinogen γ′ chain 410-427, both tyrosines phosphorylated). Briefly: SPR. (SPR reads the build-up and loss of mass on a sensor chip optically.)
Assay [3] has the same target. Briefly: SPR. This is another data set of the same source.
For assay [4] the target is unchanged. Briefly: SPR. The source holds these as a separate data set.
Assay [5] has the same target. The assay can be described thus: SPR. This is another data set of the same source.
Assay [6] concerns the target γ′ analog peptide #12 (amino terminal three charges substituted). Briefly: SPR.
Assay [7] addresses γ′ analog peptide #13 (carboxyl terminal three charges substituted). The assay can be described thus: SPR.
The target in a further assay is γ′ analog peptide #1. Briefly: SPR.
Another assay addresses γ′ analog peptide #2. Briefly: SPR.
For the next assay, the target named is γ′ analog peptide #3. The assay can be described thus: SPR.
Assay [8] deals with γ′ analog peptide #4 (pTyr418Tyr). The assay can be described thus: SPR.
The target in assay [9] is γ′ analog peptide #5 (Asp419Asn). Briefly: SPR.
Assay [10] addresses γ′ analog peptide #6 (pTyr422Tyr). The assay can be described thus: SPR.
The target in the next assay is γ′ analog peptide #7. Briefly: SPR.
The target in the next assay is γ′ analog peptide #8. Briefly: SPR.
The target in assay [11] is γ′ analog peptide #9 (Asp426Asn). Briefly: SPR.
Assay [12] has as its target wild-type γ′ peptide (fibrinogen γ′ chain 410-427, both tyrosines phosphorylated). Briefly: SPR. This is another data set of the same source.

PEHPAETE YNSL YPEDDL [#10]: in [1], the “measurable binding to thrombin (in words)” value is “complete absence of measurable binding”.

What is called Kd is a measure of binding affinity in units of concentration. Read a high Kd as lower affinity. Regarding `CC(C)C[C@H](NC(=O)[C@H](CC(=O)O)NC(=O)[C@H](CC(=O)O)NC(=O)[C@H](CCC(=O)O)NC(=O)[C@@H]1CCCN1C(=O)[C@H](Cc1ccc(OP(=O)(O)O)cc1)NC(=O)[C@H](CC(C)C)NC(=O)[C@H](CO)NC(=O)[C@H](CC(=O)O)NC(=O)[C@H](Cc1ccc(OP(=O)(O)O)cc1)NC(=O)[C@H](CCC(=O)O)NC(=O)[C@@H](NC(=O)[C@H](CCC(=O)O)NC(=O)[C@H](C)NC(=O)[C@@H]1CCCN1C(=O)[C@H](Cc1c[nH]cn1)NC(=O)[C@H](CCC(=O)O)NC(=O)[C@@H]1CCCN1)[C@@H](C)O)C(=O)O` [Wild-type] (H-PEHPAETE[pY]DSL[pY]PEDDL-OH), binding in assay [1] (Kd (mean ± standard error of the mean), [NaCl] 150 mM, 25°C) was characterised by a dissociation constant (Kd) of 488 ± 42 nM.

Regarding PQHPAQTQpYDSLpYPQNNL [#11], the “measurable binding to thrombin (in words)” value in [1] was “no measurable interaction with thrombin”.

Consider FPRck-inhibited thrombin (enzyme), for which the Kd in assay [2] was found to be 6050 nM; in [3], 18600 nM; in assay [4] it was 120000 nM; in [5], 440 nM; in assay [6] it was 1970 nM; in assay [7] it was 3190 nM. In addition, the Kd is 441 nM with γ′ analog peptide #1; 485 nM with γ′ analog peptide #2; 541 nM with γ′ analog peptide #3; 583 nM in assay [8]; 705 nM in [9]; 702 nM in [10]. Moreover, the Kd came out at 582 nM with γ′ analog peptide #7, 608 nM with γ′ analog peptide #8, 465 nM in [11] and 488 nM in assay [12].
